This is an account of results in ChEMBL document CHEMBL5620402, “Development of submicromolar 17β-HSD10 inhibitors and their in vitro and in vivo evaluation” (Eur J Med Chem, 2023).

In series [1] the target is T1, 3-hydroxyacyl-CoA dehydrogenase type-2 (Homo sapiens) (UniProt Q99714).
T1 sequence (whole entry): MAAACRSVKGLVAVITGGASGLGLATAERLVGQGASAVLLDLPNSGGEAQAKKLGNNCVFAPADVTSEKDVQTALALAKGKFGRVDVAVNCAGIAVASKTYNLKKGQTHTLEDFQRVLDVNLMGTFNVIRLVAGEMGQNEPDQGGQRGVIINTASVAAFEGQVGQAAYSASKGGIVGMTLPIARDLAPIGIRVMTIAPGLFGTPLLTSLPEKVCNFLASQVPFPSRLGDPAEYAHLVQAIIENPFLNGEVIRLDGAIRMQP
Kind of series: Inhibition of recombinant 17beta-HSD10 (unknown origin) expressed in Escherichia coli BL21 (DE3) assessed as residual activity at 10 uM using acetoacetyl-CoA as substrate by SAAC method relative to control. A digest of the protocol:
(§1)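 Recombinant 17β-HSD10 from E. coli BL21(DE3), 0.15 μg, was mixed with 320 μmol/L NADH in Tris-HCl pH 7.4 assay buffer. It was preincubated 5 min at 37 °C with 1 or 10 μM inhibitor or vehicle, then 320 μmol/L acetoacetyl-CoA was added. A340 was followed for 5 min. Residual activity is % of control, triplicate mean ± SD, with t-test versus control.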

Series [2] is described as follows: PBS buffer - Octanol distribution coefficient, logD of the compound at pH 7.4 by UHPLC-DAD-MS analysis. Type of series: physicochemical. The gist of the method: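 Compound (0.25 mg) was put into 500 μL of a 1:1 water–octanol (logP) or PBS pH 7.4–octanol (logD) mixture. Samples were shaken 30 min and centrifuged 10 min at 10,000 rcf. Each phase was quantified by UHPLC-DAD-MS against calibration lines.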

A short description of series [3]: Partition coefficient between Water and Octanol, logP of the compound by UHPLC-DAD-MS analysis. Particulars: pH 7.4.
Series [4] in a line: Dissociation constant, pKa of compound using buffers of given pH (range from 3.0 to 11.5) by UV-VIS spectrophotometry. Type of series: physicochemical. The gist of the method:
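Compound (10 μL of 1 mg/mL) was put into 490 μL of buffers spanning pH 3.0–11.5 in 0.5-unit steps. UV spectra were scanned at 200–400 nm and 20 °C. pKa was fitted from the sigmoidal absorbance of the dissociated form versus pH.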

A short description of series [5]: Aqueous solubility, logS of the compound at pH 7.4 phosphate buffer by nephelometry assay. Type of series: physicochemical. The gist of the method:
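Nephelometry of compound suspensions in phosphate buffer pH 7.4. Stock was 160 μg/mL, sonicated and auto-diluted over 0–160 μg/mL, with higher stocks (640 μg/mL, 2.54 mg/mL) used if needed. Wells were shaken 30 s and laser-scanned. Solubility was derived by segmental linear regression.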

Series [6] has as its target T2, 3-hydroxyacyl-CoA dehydrogenase type-2 (Homo sapiens, UniProt Q99714).
T2 sequence (Q99714 whole entry): T1 sequence (whole entry)
Kind of series: Inhibition of human recombinant 17beta-HSD10 expressed in bacterial expression system assessed as decrease in NADH using acetoacetyl-CoA as substrate. A digest of the protocol:
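Recombinant 17β-HSD10 from E. coli BL21(DE3), 0.15 μg, was mixed with 320 μmol/L NADH in 10 mM Tris-HCl pH 7.4 buffer (150 mM NaCl, 1 mM DTT, 0.001% Tween 20, 0.01% BSA). It was preincubated 5 min at 37 °C with inhibitor, then 320 μmol/L acetoacetyl-CoA was added. A340 was followed for 5 min. IC50 came from non-linear regression of ≥3 independent runs in triplicate; Ki was calculated from IC50 per Cer et al.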

Series [7] has as its target T1, 3-hydroxyacyl-CoA dehydrogenase type-2 (Homo sapiens). Kind of series: Inhibition of recombinant 17beta-HSD10 (unknown origin) expressed in Escherichia coli BL21 (DE3) assessed as residual activity at 1 uM using acetoacetyl-CoA as substrate by SAAC method relative to control. The gist of the method:
as §1

Molecules are shown by their SMILES.

On to `Oc1ccc(CNCc2nc3ccccc3s2)cc1Cl`, for which, in series [1], the Activity came to 54.1%. In series [2], this compound yielded a log distribution coefficient (logD) of 4.04. The logP in series [3] was found to be 4.03. This compound yielded a pKa in series [4] of 8.79. This compound also had a logS0 in series [5] of -3.99.

Regarding `CCOC(=O)c1ccc2nc(NC(=O)Nc3ccc(O)c(Cl)c3)sc2c1`, the Activity in series [1] was found to be 58.6%. Moreover, the logD in series [2] is 4.64. The log partition coefficient (logP) in series [3] came to 4.58. Also, in series [4], the pKa turned out to be 9.26. Besides, the logS0 in series [5] is on record as -4.81.

Take `COc1ccc2nc(NC(=O)Nc3ccc(O)c(Br)c3)sc2c1`: the IC50 in series [6] was 1.3 µM.

Regarding `Oc1ccc(NCc2nc3ccccc3s2)cc1Cl`, the Activity in series [1] was 72.1%. In series [2], this compound yielded a logD of 3.88. In addition, in series [3], the logP is 3.77. This compound came in with a pKa in series [4] of 9.07. Also, the logS0 in series [5] was -4.69.

On to `CN(C)c1ccc2nc(NC(=O)Nc3ccc(O)c(Cl)c3)sc2c1`, for which the Activity in series [7] is 62.7%; in series [1] it was 27%. In series [2], this compound registered a logD of 4.08. For the same compound, the logP in series [3] came out at 4.09. Moreover, the pKa in series [4] worked out at 4.61. In series [5], this compound showed a logS0 of -4.08.

With `CN(C)C(=O)c1ccc2nc(NC(=O)Nc3ccc(O)c(Cl)c3)sc2c1`, the results for the Activity in series [7] and in series [1] were 70% and 31%, respectively. Also, the logD in series [2] was determined as 2.95. The log partition coefficient (logP) in series [3] was 2.94. The pKa in series [4] came to 9.51. The compound also displayed a logS0 in series [5] of -4.81.

As for `COc1ccc2nc(NCc3ccc(O)c(Cl)c3)sc2c1`, the figures for the Activity in series [7] and in series [1] were 74.4% and 33.2%, respectively. In series [2], this compound showed a logD of 4.17. Moreover, the log partition coefficient (logP) in series [3] came out at 4.19. This compound had a pKa in series [4] of 8.4. In addition, the logS0 in series [5] is reported as -4.73.

As for `Oc1ccc(CNCc2nc3ccccc3o2)cc1Cl`, in series [1], the Activity was found to be 67.6%. Also, in series [2], the logD was determined as 3.19. The same compound registered a logP in series [3] of 3.14. Besides, in series [4], the pKa turned out to be 8.74. The logS0 in series [5] is listed as -3.38.

Take `CS(=O)(=O)c1ccc2nc(NC(=O)Nc3ccc(O)c(Cl)c3)sc2c1`: the IC50 in series [6] was 0.9 µM.

Regarding `COc1ccc2nc(/N=C/c3ccc(O)c(Cl)c3)sc2c1`, in series [1], the Activity was 76.6%. Also, the logD in series [2] was found to be 3.95. Further, in series [3], the logP came to 3.79. This compound returned a pKa in series [4] of 11.6. In addition, in series [5], the logS0 is reported as -4.73.

On to `COc1ccc2nc(NC(=O)Nc3ccc(O)c([N+](=O)[O-])c3)sc2c1`, for which the Activity in series [1] worked out at 79.4%. The logD in series [2] came to 3.44. The compound further returned a log partition coefficient (logP) in series [3] of 3.47. The pKa in series [4] was 10.4. Further, the logS0 in series [5] is -4.78.

With `Oc1ccc(CNCc2cc3ccccc3[nH]2)cc1Cl`, the Activity in series [1] turned out to be 73.8%. This compound returned a log distribution coefficient (logD) in series [2] of 2.73. Further, the logP in series [3] was 2.84. The pKa in series [4] is 7.6. In addition, the logS0 in series [5] was -3.39.

In the case of `Oc1ccc(/N=C/c2nc3ccccc3s2)cc1Cl`, the Activity in series [1] is 68.7%. Moreover, in series [2], the pH-dependent lipophilicity (logD) was 2.73. Also, in series [3], the logP stood at 2.94. This compound also had a pKa in series [4] of 9.14. Besides, the logS0 in series [5] is on record as -4.68.
